# Compound activity: PubChem BioAssay, The Scripps Research Institute Molecular Screening Center
# HEK293 NFkB inh: lowers PMA/ionomycin-induced NF-kB signal in HEK293 cells | HEK-293 NF-kB luciferase reporter, luminescence | 62,000 tested, 0.21% active | inhibition, % at 3 µM | AID 465;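 active means inhibition above the mean of all tested compounds plus 3 SD, cut at about 40% in these data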
#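 Signal: luciferase luminescence; Material: HEK-293 cells with stable firefly luciferase reporter driven by four HIV NF-kB elements; Probe or stimulus: PMA with ionomycin; Replication: tested once; Times: 1 h compound pretreatment, then 16 h stimulation at 37 °C, 5% CO2; Benchmarks: DMSO and 10 µM reference inhibitor; Evaluation: per-plate % inhibition versus controls.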
# 5-HT1A blocker: blocks the human serotonin 5-HT1a receptor. inhibition, % at 10 µM. 62,000 tested, 0.68% active. AID 612. CHO 5-HT1a Ga15 NFAT-bla reporter, antagonist mode;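 active means inhibition above the mean of all tested compounds plus 3 SD, cut at about 43% in these data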;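 further: receptor stimulated by 5-CT agonist at 100 nM near EC80; beta-lactamase reporter measured by ratiometric fluorescence of a cleavable substrate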
# 5HT1E antag: blocks the human 5-HT1E serotonin receptor; 65,000 tested, 0.99% active; P28566; inhibition, % at 6 µM; CHO 5-HT1E Ga15 NFAT-bla reporter, FRET, antagonist;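 active means inhibition above a set limit, the mean inhibition across every tested compound plus 3 SD, cut at about 29% in these data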;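 further: signal is the 460 over 535 nm emission ratio of beta-lactamase substrate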
# Target sequence (P28566 whole entry, looked up): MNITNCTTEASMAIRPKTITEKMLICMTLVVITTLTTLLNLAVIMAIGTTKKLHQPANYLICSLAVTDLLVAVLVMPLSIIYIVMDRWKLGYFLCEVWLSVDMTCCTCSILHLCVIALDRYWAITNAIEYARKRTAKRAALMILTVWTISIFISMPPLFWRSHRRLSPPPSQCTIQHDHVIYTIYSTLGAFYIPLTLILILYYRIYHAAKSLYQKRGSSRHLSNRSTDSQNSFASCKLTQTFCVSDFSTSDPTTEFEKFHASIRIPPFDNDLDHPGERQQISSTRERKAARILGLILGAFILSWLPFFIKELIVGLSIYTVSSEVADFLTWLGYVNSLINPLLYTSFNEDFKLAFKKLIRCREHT
# 5HT1E ag: activates the human 5-HT1E serotonin receptor. P28566. 65,000 tested, 0.69% active. CHO 5-HT1E Ga15 NFAT-bla reporter, FRET; 0% DMSO wells, 100% control agonist wells. AID 574. activation, % at 6 µM;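 active means activation above a set limit, the screen-wide mean activation plus 3 SD, cut at about 8.5% in these data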
# HTR1A agonist: 5-HT1a (human) receptor agonism; CHO 5-HT1a Ga15 NFAT-bla reporter, FRET ratio; 0% basal, 100% maximal reference agonist; activation, % at 10 µM; 65,000 tested, 0.56% active;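 active means activation above the screen-wide mean activation plus 3 SD, cut at about 19% in these data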
# Jurkat viability: cytotoxic compounds reducing Jurkat cell viability | inhibition, % at 4 µM | Jurkat E6.1 viability, ATP luminescence, 48 h | 56,000 tested, 1.2% active;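 active means inhibition above the mean inhibition of all tested compounds plus 3 SD, cut at about 28% in these data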
# A number is an active result; . = inactive; / = no result shown. Rows were chosen to be rich in hits. Some 3.3% of all compounds tested hit in one or more screens of this group.
SMILES,HEK293 NFkB inh,5-HT1A blocker,5HT1E antag,5HT1E ag,HTR1A agonist,Jurkat viability
CCOC(=O)c1[nH]c(C)c(C(=O)Nc2ccc(C)c(Cl)c2)c1C,.,.,.,.,.,.
COc1cc2c(cc1OC)-c1cc(NC3CCCCCCC3)nc(=O)n1CC2,.,.,52.0,.,.,.
O=C(Oc1ccc2[nH]cc(CCN3C(=O)c4ccccc4C3=O)c2c1)c1ccco1,.,.,.,38,.,.
Cc1cc(C(=O)NCc2cccs2)c(C)o1,.,.,.,.,.,.
COc1ccc(OC)c(C(O)c2coc3ccc(O)c(CN4CCOCC4)c23)c1 (configuration not stated),/,/,.,.,.,/
CN(Cc1ccccc1)S(=O)(=O)c1ccc(C(=O)Nc2nnc(C3CC3)o2)cc1,.,.,.,.,.,100.3
Nc1c(C(=O)NCCN2CCOCC2)c2nc3ccccc3nc2n1-c1ccc2c(c1)OCO2,.,.,.,.,.,.
O=C(Nc1cccc(NS(=O)(=O)c2ccc(S(=O)(=O)NC3CC3)cc2)c1)c1ccccn1,.,.,.,.,.,.
C=CCOC(=O)c1[nH]c2c(c1C)C(=O)CC(c1ccco1)C2 (configuration not stated),.,51,76,.,.,100
O=C(Cn1c(C(=O)N2CCc3ccccc3C2)cc2sccc21)c1ccccc1,.,44,.,.,.,.
COc1cccc(Cn2c(N)c(C#N)c3nc4ccccc4nc32)c1OC,.,.,33,.,.,.
CCc1ccc2oc(-c3cc(N)ccc3O)nc2c1,.,.,.,.,.,.
CCOC(=O)C1CCCN(C(=O)CNC(=O)Cn2ccc3ccccc3c2=O)C1 (configuration not stated),.,.,.,.,.,/
O=C(NCc1ccccc1)c1noc2c1CCCC2,.,.,.,.,.,56
Cc1ccc(CNC(=O)C2C3C=CC(C3)C2C(=O)O)cc1 (configuration not stated),.,.,.,.,.,.
COc1ccccc1CNC(=O)c1nnc(Cc2ccc(Cl)cc2)o1,.,.,.,.,20,.
O=C(Nc1nc(-c2ccccn2)cs1)c1ccc(S(=O)(=O)N2CCCCC2)cc1,.,.,.,.,.,54.3
N#Cc1c(NCc2ccccc2)ccnc1NCc1cccnc1,.,.,.,.,.,68.6
CCn1c(SCC(=O)N2CCN(c3ccc(F)cc3)CC2)nnc1-c1ccncc1,.,.,.,.,.,.
COc1ccc2[nH]c(=O)c(CN(Cc3ccco3)C(=O)c3ccccc3)cc2c1,.,.,.,.,.,.
Nc1nsc2ccccc12,.,73,.,.,.,.
COc1ccc(S(=O)(=O)N2CCCCC2)cc1C(C)C,.,.,.,34,.,.
COc1ccc(Nc2ncc3c(n2)CC(c2ccccc2)CC3=O)cc1 (configuration not stated),.,.,.,.,.,.
CCN(CC(=O)Nc1ccc(OC)c(OC)c1)S(=O)(=O)c1ccc(C)cc1,.,.,.,.,22,.
COc1cccc(N2CCN(C3OC(=O)c4ccccc43)CC2)c1 (configuration not stated),.,.,.,23,.,.
SMILES,HEK293 NFkB inh,5-HT1A blocker,5HT1E antag,5HT1E ag,HTR1A agonist,Jurkat viability
COc1ccccc1C1CC(=O)NC(C)=C1C(=O)OCC1CCCO1 (configuration not stated),.,.,.,.,.,.
CC(=O)Nc1nc2n(n1)C(c1ccccc1)C=C(c1ccccc1)N2 (configuration not stated),.,.,34.2,.,.,.
O=C(Nc1ccccc1)N1CC=C(c2ccccc2)CC1,.,.,.,.,.,.
COc1ccc(OC)c(CC(NC(C)=O)C(=O)NC2CCN(c3nc(C)cc(C)c3C#N)CC2)c1 (configuration not stated),.,.,.,.,.,.
O=c1c2ccccc2nc(SCc2cn3ccsc3n2)n1-c1ccc(F)cc1,.,.,37.2,.,.,.
N#Cc1nc(N2CCCC2)nc(N2CCCC2)n1,.,.,.,.,.,.
CC(=O)CC1(O)C(=O)N(CN2CCN(c3ccccc3)CC2)c2ccccc21 (configuration not stated),.,.,.,15.1,.,.
